Source: PubChem (several laboratories)
M18AAP inhibitor – PfM18AAP enzyme inhibition. inhibition, % at 7.35 µM. 290,000 compounds, 1.2% hits. recombinant PfM18AAP, H-Glu-NHMec fluorogenic cleavage;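 active means inhibition above the campaign mean inhibition over all tested compounds plus 3 SD, cut at about 28% in these data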;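 further: 0% = plate median of test compound wells and 100% = 2 mM ZnCl2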
UPR CHOP act – activators of apoptotic arm of unfolded protein response (CHOP). activation, % at 10 µM. 330,000 compounds, 0.34% hits. CHO-CHOP luciferase reporter, UPR activation, luminescence; percent of tunicamycin response over DMSO baseline. AID 449763;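 active means at 10 µM dose, activation of 40% or more, normalized to positive control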;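 further: 100% = tunicamycin at 10 µg/mL and 0% = DMSO alone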
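measured by = luciferase luminescence | assay system = CHO-CHOP cells, stable luciferase reporter of PERK-eIF2a-CHOP signalling | amount = 500 reporter cells seeded per well | timing = 6 h compound exposure at 37 °C after overnight seeding | controls = positive tunicamycin 10 µg/mL, negative DMSO alone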
NS3 helicase inh – inhibitors of Hepatitis C virus NS3 helicase; NS3 helicase DNA unwinding, Cy5 molecular beacon fluorescence; inhibition, % at 10.9 µM; 290,000 compounds, 0.56% hits; AID 1800;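 active means inhibition above the mean of all tested compounds plus 3 SD, set per campaign, cut at about 35% in these data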;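 further: 0% = DMSO wells and 100% = thioflavine S control wells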
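Compound dosing – single dose, 10.9 µM nominal final, DMSO 0.8% final · System – NS3 helicase fragment of HCV · Buffer or medium – MOPS pH 6.5, MgCl2, DTT, Tween20, BSA · Signal – Cy5 beacon fluorescence read at start and 1 h · Also added – annealed dual-labelled DNA beacon duplex, ATP-started · Schedule – 1 h at 25 °C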
CHOP inh – blocks CHOP induction under ER stress; CHO-K1 CHOP-promoter luciferase, tunicamycin-induced, 15-18 h; inhibition, % at 10 µM; 220,000 compounds, 3.8% hits; AID 2732;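 active means compounds that reduced the stress-induced luciferase reporter signal by more than about 70% of percent inhibition, limit read from the data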;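 further: 0% = tunicamycin plus vehicle and 100% = wells without tunicamycin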
p97 ATPase inh – inhibitors of human p97 ATPase. P55072. recombinant p97 ATPase, Kinase-Glo ATP luminescence, 3 h. inhibition, % at 8 µM. 220,000 compounds, 0.42% hits. AID 1481; in the data active means inhibition above about 15%;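 further: 0% = DMSO vehicle and 100% = wells lacking enzyme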
Target sequence (P55072 whole entry, looked up): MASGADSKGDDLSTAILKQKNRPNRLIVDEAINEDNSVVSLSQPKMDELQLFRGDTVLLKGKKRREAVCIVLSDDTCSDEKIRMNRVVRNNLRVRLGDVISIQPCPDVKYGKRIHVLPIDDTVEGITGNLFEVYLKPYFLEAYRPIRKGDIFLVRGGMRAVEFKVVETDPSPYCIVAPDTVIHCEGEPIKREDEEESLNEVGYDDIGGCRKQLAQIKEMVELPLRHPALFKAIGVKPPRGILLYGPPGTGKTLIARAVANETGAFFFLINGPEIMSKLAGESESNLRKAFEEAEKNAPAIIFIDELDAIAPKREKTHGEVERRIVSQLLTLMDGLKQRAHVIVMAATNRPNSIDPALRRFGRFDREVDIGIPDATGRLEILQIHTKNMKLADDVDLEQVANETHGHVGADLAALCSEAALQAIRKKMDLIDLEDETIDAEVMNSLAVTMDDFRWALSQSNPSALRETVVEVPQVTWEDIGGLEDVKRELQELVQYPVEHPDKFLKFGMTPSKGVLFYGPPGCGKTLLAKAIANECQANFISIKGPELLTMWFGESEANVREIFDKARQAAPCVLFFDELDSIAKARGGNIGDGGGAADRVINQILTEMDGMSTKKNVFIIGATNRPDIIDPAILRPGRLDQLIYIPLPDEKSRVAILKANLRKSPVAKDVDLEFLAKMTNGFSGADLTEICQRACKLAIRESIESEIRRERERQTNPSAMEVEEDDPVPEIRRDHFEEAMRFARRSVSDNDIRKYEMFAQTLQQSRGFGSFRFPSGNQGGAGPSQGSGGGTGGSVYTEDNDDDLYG
XBP1 UPR activ – activators of adaptive arm of unfolded protein response (XBP1); 330,000 compounds, 0.33% hits; activation, % at 20 µM; CHO-XBP1 luciferase reporter, IRE1-XBP1 UPR activation, luminescence; percent of tunicamycin response, DMSO as zero;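 active means versus positive control, 20 µM dose yields 30% or more activation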;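 further: 100% = tunicamycin at 10 µg/mL and 0% = DMSO only wells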
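Test system: CHO-XBP1 luciferase reporter cells | Buffer or medium: Serum-containing F12 medium, 10% FBS | Schedule: 6 h compound exposure at 37 °C, 5% CO2 | Detection: Steady-Glo luciferase glow luminescence, 10 min after reagent addition | Read-out basis: Activation, % of tunicamycin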
XBP1 UPR conf – confirmation of adaptive unfolded protein response (XBP1) activators | CHO-XBP1 IRE1-XBP1 luciferase reporter, luminescence | shares compounds with XBP1 UPR activ | AID 485299 | activation, % at 20 µM | 1,000 compounds, 63% hits;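 active means reporter signal at least 30% of the positive control's activation in two or more of four replicate wells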;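 further: plate controls were DMSO negative control for no effect and tunicamycin 10 µg/mL positive control for full effect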
* marks the source's active call; other numbers are inactive results; · = no result given. The list is not random: actives were taken first. Their share in the collection is about 4.5%.

SMILES	M18AAP inhibitor	UPR CHOP act	NS3 helicase inh	CHOP inh	p97 ATPase inh	XBP1 UPR activ	XBP1 UPR conf
COc1ccc2cc(S(=O)(=O)N3CCCC3)ccc2c1	8	-2	2	·	·	-3	·
O=C(Oc1ccccc1/C=C\C(=O)c1cc2ccccc2o1)c1cccc(F)c1	8	26	5	-10	6	39*	60*
CCCc1cc(=O)oc2c(C)c(OCC(=O)Nc3cccnc3)ccc12	-4	1	-4	·	·	-1	·
CC(C)N=C(NS(=O)(=O)c1ccccc1)C(Cl)(Cl)Cl	3	6	-3	70	1	45*	75*
O=C(/C=C/c1ccc(Cl)cc1)NC(=S)Nc1ccc(N2CCOCC2)c(Cl)c1	0	25	-1	41	5	124*	126*
COC(=O)c1sccc1NC(=O)c1cc(-c2cccc(C)c2)nc2ccccc12	-5	-1	1	28	-1	64*	80*
O=S(=O)(Nc1cccc(-n2cnnn2)c1)c1ccc(F)cc1	·	0	·	·	·	-1	·
CCn1c(N)nc2c1c(=O)n(C)c(=O)n2C	-1	-1	1	-26	-2	1	·
Cc1ccc(Cn2c(C(C)Nc3nc(-c4ccc(F)cc4)cs3)nc3cc(Cl)c(Cl)cc32)cc1 (centres undefined)	·	2	·	·	·	35*	30*
CC(=O)c1cccc(NC(=S)N2CCN(CCN3C(=O)c4cccc5cccc(c45)C3=O)CC2)c1	1	36	-1	-12	3	159*	-1
CCOc1ccc(N2C(=O)C(=O)/C(=C(/O)c3ccccc3)C2c2ccccc2[N+](=O)[O-])cc1 (centres undefined)	8	0	-12	-15	9	34*	0
O=C1CC(c2ccccc2F)c2cc3c(cc2N1)CCC3 (centres undefined)	-7	0	-8	62	0	3	·
Cc1cc(C)c(NC(=O)CSc2nc(COc3ccccc3)nc3ccccc23)c(C)c1	5	1	1	91*	2	53*	47*
CC(C)(C)c1ccc(C(=O)OCC(=O)N2CCC(c3ccccc3)=N2)cc1	·	0	·	·	·	-3	·
Cc1cnc(Nc2nc3ccccc3o2)nc1C(=O)Nc1cccc(C(F)(F)F)c1	1	3	0	91*	-7	45*	9
CCOc1ccc(NC(=O)CNC(=O)c2nn(-c3ccc(OC)cc3)c(=O)c3ccccc23)cc1	-2	0	4	·	·	6	·
COc1ccc(/C=N/n2c(=O)[nH]c3c([nH]c4ccc(Br)cc43)c2=O)cc1CN1CCOCC1	-1	-1	3	37	-4	-3	·
NS(=O)(=O)c1ccc(-c2ccc(/C=C3\C(=O)Nc4ccccc43)o2)cc1	-6	2	-7	·	·	3	·
CCc1ccc(-c2cc(C(F)(F)F)n3nc(C(=O)Nc4cnn(Cc5ccc(C)cc5)c4)cc3n2)s1	0	27	9	4	-1	75*	288*
CC(C)Cc1nnc(NC(=O)CCC(=O)N2CCN(c3ccc(F)cc3)CC2)s1	3	1	-2	·	·	-2	·
CC[C@H](C)[C@H](NC(=O)OCc1ccccc1)C(=O)OCC(=O)Nc1ccc(N2CCOCC2)cc1	·	3	·	·	·	-3	·
CCC[C@H](CN[C@@H](CNC)[C@H](C)CC)NCCc1cc(C(F)(F)F)cc(C(F)(F)F)c1	5	36	-67	·	·	52*	22
CC(C)n1c(=O)n(CC(=O)NCC2CCCO2)c(=O)c2c3c(sc21)COC(C)(C)C3 (centres undefined)	2	-3	1	·	·	-1	·
Cc1cc(NC(=O)C(C)SCC(=O)OCC(=O)N(C)c2ccccc2)no1 (centres undefined)	·	2	·	·	·	-2	·
CCCCCCCCCCOC(=O)Cn1c(COc2ccccc2)[n+](C)c2ccccc21	-8	10	-81	·	·	72*	26
SMILES	M18AAP inhibitor	UPR CHOP act	NS3 helicase inh	CHOP inh	p97 ATPase inh	XBP1 UPR activ	XBP1 UPR conf
S=C1NC2=C(CCC/C2=C\c2ccccc2)C(c2ccccc2)N1 (centres undefined)	16	-2	-11	40	7	0	·
CCOC(=O)c1cc2c(ccn2-c2ccc(F)cc2)n1CC(=O)N1CCN(C(=O)c2ccco2)CC1	-11	0	-1	-62	-10	45*	11
CC(C)c1ccc(NC(=O)CSc2nc(=O)[nH]c3c2CCCC3)cc1	·	1	·	·	·	0	·
COc1ccc(-c2ccc3c(c2)S(=O)(=O)c2cccc(C(=O)NCCOc4ccccc4Cl)c2C3=O)cc1OC	·	24	·	·	·	94*	46*
N#CCC(=O)N/N=C/c1cn(Cc2cccc3ccccc23)c2ccccc12	-1	8	4	21	7	130*	103*
CCOC(=O)/C(C#N)=C\c1ccc(OCC(=O)Nc2ccc(C)cc2C)c(OC)c1	-1	11	-5	53	2	37*	2
C=CC[C@@H](CC(=O)N[C@@H](CO)Cc1ccccc1)C(=O)NC[C@@H](OC(=O)[C@@H](CC=C)Cc1ccc(F)cc1)c1ccccc1	·	5	·	·	·	32*	2
Clc1ccc(C2=Nn3c(nnc3-c3cc(-c4ccccc4)n[nH]3)SC2)cc1	-2	14	-1	-27	5	66*	51*
CCCCCn1c(N)c(-c2nc3ccccc3o2)c2c([N+](=O)[O-])nn(CC)c(=O)c21	-7	16	7	23	-6	38*	53*
CSc1ccccc1NC(=O)c1cc(-c2cccnc2)nc2ccc(Br)cc12	-3	1	-6	104*	2	32*	66*
COc1ccc(NC(=O)CSc2nc3ccc(Nc4nc(N5CCOCC5)nc(N5CCOCC5)n4)cc3s2)cc1	-2	10	-10	·	·	58*	31*
N#CCn1c(Cc2ccccc2)nc2ccccc2c1=O	5	1	-2	·	·	32*	0
CCSc1nnc(NC(=O)C2CCCCC2C(=O)O)s1 (centres undefined)	-1	-1	-2	14	-3	1	·
Nc1nc(Nc2ccc(Cl)cc2)nc2ccccc12	-13	24	-14	64	4	33*	25
CCN(CC)S(=O)(=O)c1ccc(C(=O)NC(C)(C)C)cc1	-16	-1	5	-13	0	-2	·
CCOc1ccccc1NC(=S)N1CCC(c2nc3ccccc3o2)CC1	-3	0	-3	3	0	3	·
Cc1cc(C)n(-c2nc(NCCCO)c3c4c(sc3n2)CCCC4)n1	-8	-2	-3	-114	-4	41*	21
C=CCNC(=O)c1ccc2c(=O)n(CCCN3CCCC3=O)c(=S)[nH]c2c1	11	1	12	8	3	-5	·
COC(=O)C1=C(C)N(Cc2ccccc2)C(=NCc2cccc(Cl)c2)N[C@H]1c1cccc(F)c1	·	19	·	·	·	45*	19
